From ChEMBL document CHEMBL1629545, “A morpholino oligomer targeting highly conserved internal ribosome entry site sequence is able to inhibit multiple species of picornavirus” (Antimicrob Agents Chemother, 2008)
Active and inactive are the calls of the source. The calls are words filed in the database; no cut-off is given here.

Key:
[1] = tested on: SK-N-MC; test: Cytotoxicity against human SK-N-MC cell at 10 uM after 24 hrs by MTS assay; format: cell-based
[2] = tested on: Vero; test: Cytotoxicity against African green monkey Vero cells at 10 uM after 24 hrs by MTS assay; format: cell-based; details: chlorocebus sabaeus
[3] = tested on: HeLa; test: Cytotoxicity against human HeLa cells at 10 uM by MTS assay; format: cell-based
Method in brief: (§1)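 HeLa cells at ~80% confluence, uninfected, exposed to 1–100 μM PPMO or water (mock) in serum-free DMEM-F-12 (1:1) for 24 h. MTS reagent was added for 4 h and absorbance read at 492 nm. Viability was expressed as percent of water-treated cells (set to 100%), averaged over 12 wells.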

[4] = tested on: Poliovirus 1; test: Antiviral activity against Human poliovirus type 1 infected in Human HeLa cell assessed as inhibition of translation at 10 ug/ml by luciferase reporter gene assay; format: functional, organism-based
Method in brief: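 In-cell translation control: HeLa cells electroporated with 20 μg PV1-Luc replicon RNA were placed in medium with 10 μg/ml puromycin at 37°C in 5% CO2. Luciferase in lysates was read by luminometer at hourly time points after transfection. Two experiments were averaged.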

[5] = tested on: HeLa; test: Cytotoxicity against human HeLa cells 10 uM after 24 hrs by MTS assay; format: cell-based; method in brief: as §1

SMILES	Activity [1]	Activity [2]	Activity [3]	Activity [4]	Activity [5]
Cc1cn([C@H]2CN(P(=O)(OC[C@@H]3CN(P(=O)(OC[C@@H]4CN(P(=O)(OC[C@@H]5CN(P(=O)(OC[C@@H]6CN(P(=O)(OC[C@@H]7CN(P(=O)(OC[C@@H]8CN(P(=O)(OC[C@@H]9CN(P(=O)(OC[C@@H]%10CN(P(=O)(OC[C@@H]%11CN(P(=O)(OC[C@@H]%12CN(P(=O)(OC[C@@H]%13CN(P(=O)(OC[C@@H]%14CN(P(=O)(OC[C@@H]%15CNC[C@H](n%16cnc%17c(=O)[nH]c(N)nc%17%16)O%15)N(C)C)C[C@H](n%15cc(C)c(=O)[nH]c%15=O)O%14)N(C)C)C[C@H](n%14cc(C)c(=O)[nH]c%14=O)O%13)N(C)C)C[C@H](n%13cnc%14c(N)ncnc%14%13)O%12)N(C)C)C[C@H](n%12cnc%13c(N)ncnc%13%12)O%11)N(C)C)C[C@H](n%11ccc(N)nc%11=O)O%10)N(C)C)C[C@H](n%10cnc%11c(N)ncnc%11%10)O9)N(C)C)C[C@H](n9cc(C)c(=O)[nH]c9=O)O8)N(C)C)C[C@H](n8cnc9c(N)ncnc98)O7)N(C)C)C[C@H](n7cnc8c(=O)[nH]c(N)nc87)O6)N(C)C)C[C@H](n6cc(C)c(=O)[nH]c6=O)O5)N(C)C)C[C@H](n5cnc6c(N)ncnc65)O4)N(C)C)C[C@H](n4cc(C)c(=O)[nH]c4=O)O3)N(C)C)C[C@@H](COP(=O)(N(C)C)N3C[C@@H](COP(=O)(N(C)C)N4C[C@@H](COP(=O)(N(C)C)N5C[C@@H](COP(=O)(N(C)C)N6C[C@@H](COP(=O)(N(C)C)N7C[C@@H](COP(=O)(N(C)C)N8C[C@@H](COP(=O)(N(C)C)N9C[C@@H](COP(=O)(N(C)C)N%10CCN(C(=O)CCNC(=O)CCCCCNC(=O)[C@H](CCCNC(=N)N)NC(=O)CCCCCNC(=O)[C@H](CCCNC(=N)N)NC(=O)[C@H](CCCNC(=N)N)NC(=O)CCCCCNC(=O)[C@H](CCCNC(=N)N)NC(=O)[C@H](CCCNC(=N)N)NC(=O)CCCCCNC(=O)[C@H](CCCNC(=N)N)NC(=O)[C@H](CCCNC(=N)N)NC(=O)CCCCCNC(=O)[C@@H](N)CCCNC(=N)N)CC%10)O[C@@H](n%10cnc%11c(=O)[nH]c(N)nc%11%10)C9)O[C@@H](n9ccc(N)nc9=O)C8)O[C@@H](n8cnc9c(N)ncnc98)C7)O[C@@H](n7ccc(N)nc7=O)C6)O[C@@H](n6ccc(N)nc6=O)C5)O[C@@H](n5ccc(N)nc5=O)C4)O[C@@H](n4cnc5c(N)ncnc54)C3)O2)c(=O)[nH]c1=O (stereo not given in full)	Non-toxic	Non-toxic	Non-toxic	inactive	Toxic
Cc1cn([C@H]2CN(P(=O)(OC[C@@H]3CN(P(=O)(OC[C@@H]4CN(P(=O)(OC[C@@H]5CN(P(=O)(OC[C@@H]6CN(P(=O)(OC[C@@H]7CN(P(=O)(OC[C@@H]8CN(P(=O)(OC[C@@H]9CN(P(=O)(OC[C@@H]%10CN(P(=O)(OC[C@@H]%11CN(P(=O)(OC[C@@H]%12CNC[C@H](n%13cnc%14c(N)ncnc%14%13)O%12)N(C)C)C[C@H](n%12cnc%13c(N)ncnc%13%12)O%11)N(C)C)C[C@H](n%11cnc%12c(N)ncnc%12%11)O%10)N(C)C)C[C@H](n%10cc(C)c(=O)[nH]c%10=O)O9)N(C)C)C[C@H](n9cc(C)c(=O)[nH]c9=O)O8)N(C)C)C[C@H](n8cnc9c(N)ncnc98)O7)N(C)C)C[C@H](n7cnc8c(N)ncnc87)O6)N(C)C)C[C@H](n6cnc7c(=O)[nH]c(N)nc76)O5)N(C)C)C[C@H](n5ccc(N)nc5=O)O4)N(C)C)C[C@H](n4ccc(N)nc4=O)O3)N(C)C)C[C@@H](COP(=O)(N(C)C)N3C[C@@H](COP(=O)(N(C)C)N4C[C@@H](COP(=O)(N(C)C)N5C[C@@H](COP(=O)(N(C)C)N6C[C@@H](COP(=O)(N(C)C)N7C[C@@H](COP(=O)(N(C)C)N8C[C@@H](COP(=O)(N(C)C)N9C[C@@H](COP(=O)(N(C)C)N%10C[C@@H](COP(=O)(N(C)C)N%11CCN(C(=O)CCNC(=O)CCCCCNC(=O)[C@H](CCCNC(=N)N)NC(=O)CCCCCNC(=O)[C@H](CCCNC(=N)N)NC(=O)[C@H](CCCNC(=N)N)NC(=O)CCCCCNC(=O)[C@H](CCCNC(=N)N)NC(=O)[C@H](CCCNC(=N)N)NC(=O)CCCCCNC(=O)[C@H](CCCNC(=N)N)NC(=O)[C@H](CCCNC(=N)N)NC(=O)CCCCCNC(=O)[C@@H](N)CCCNC(=N)N)CC%11)O[C@@H](n%11cc(C)c(=O)[nH]c%11=O)C%10)O[C@@H](n%10cc(C)c(=O)[nH]c%10=O)C9)O[C@@H](n9cc(C)c(=O)[nH]c9=O)C8)O[C@@H](n8cc(C)c(=O)[nH]c8=O)C7)O[C@@H](n7cc(C)c(=O)[nH]c7=O)C6)O[C@@H](n6cc(C)c(=O)[nH]c6=O)C5)O[C@@H](n5cc(C)c(=O)[nH]c5=O)C4)O[C@@H](n4ccc(N)nc4=O)C3)O2)c(=O)[nH]c1=O (stereo not given in full)	Non-toxic	Non-toxic	Non-toxic	inactive	Toxic
Cc1cn([C@H]2CN(P(=O)(OC[C@@H]3CN(P(=O)(OC[C@@H]4CN(P(=O)(OC[C@@H]5CN(P(=O)(OC[C@@H]6CN(P(=O)(OC[C@@H]7CN(P(=O)(OC[C@@H]8CN(P(=O)(OC[C@@H]9CN(P(=O)(OC[C@@H]%10CN(P(=O)(OC[C@@H]%11CN(P(=O)(OC[C@@H]%12CN(P(=O)(OC[C@@H]%13CN(P(=O)(OC[C@@H]%14CN(P(=O)(OC[C@@H]%15CN(P(=O)(OC[C@@H]%16CN(P(=O)(OC[C@@H]%17CN(P(=O)(OC[C@@H]%18CN(P(=O)(OC[C@@H]%19CNC[C@H](n%20cnc%21c(=O)[nH]c(N)nc%21%20)O%19)N(C)C)C[C@H](n%19ccc(N)nc%19=O)O%18)N(C)C)C[C@H](n%18cnc%19c(N)ncnc%19%18)O%17)N(C)C)C[C@H](n%17cc(C)c(=O)[nH]c%17=O)O%16)N(C)C)C[C@H](n%16cc(C)c(=O)[nH]c%16=O)O%15)N(C)C)C[C@H](n%15cnc%16c(=O)[nH]c(N)nc%16%15)O%14)N(C)C)C[C@H](n%14ccc(N)nc%14=O)O%13)N(C)C)C[C@H](n%13cnc%14c(=O)[nH]c(N)nc%14%13)O%12)N(C)C)C[C@H](n%12ccc(N)nc%12=O)O%11)N(C)C)C[C@H](n%11cnc%12c(=O)[nH]c(N)nc%12%11)O%10)N(C)C)C[C@H](n%10cc(C)c(=O)[nH]c%10=O)O9)N(C)C)C[C@H](n9cc(C)c(=O)[nH]c9=O)O8)N(C)C)C[C@H](n8ccc(N)nc8=O)O7)N(C)C)C[C@H](n7cnc8c(N)ncnc87)O6)N(C)C)C[C@H](n6cnc7c(=O)[nH]c(N)nc76)O5)N(C)C)C[C@H](n5cnc6c(=O)[nH]c(N)nc65)O4)N(C)C)C[C@H](n4ccc(N)nc4=O)O3)N(C)C)C[C@@H](COP(=O)(N(C)C)N3C[C@@H](COP(=O)(N(C)C)N4C[C@@H](COP(=O)(N(C)C)N5CCN(C(=O)CCNC(=O)CCCCCNC(=O)[C@H](CCCNC(=N)N)NC(=O)CCCCCNC(=O)[C@H](CCCNC(=N)N)NC(=O)[C@H](CCCNC(=N)N)NC(=O)CCCCCNC(=O)[C@H](CCCNC(=N)N)NC(=O)[C@H](CCCNC(=N)N)NC(=O)CCCCCNC(=O)[C@H](CCCNC(=N)N)NC(=O)[C@H](CCCNC(=N)N)NC(=O)CCCCCNC(=O)[C@@H](N)CCCNC(=N)N)CC5)O[C@@H](n5ccc(N)nc5=O)C4)O[C@@H](n4ccc(N)nc4=O)C3)O2)c(=O)[nH]c1=O (stereo not given in full)	Non-toxic	Non-toxic	Non-toxic	inactive	Toxic
Cc1cn([C@H]2CNC[C@@H](COP(=O)(N(C)C)N3C[C@@H](COP(=O)(N(C)C)N4C[C@@H](COP(=O)(N(C)C)N5C[C@@H](COP(=O)(N(C)C)N6C[C@@H](COP(=O)(N(C)C)N7C[C@@H](COP(=O)(N(C)C)N8C[C@@H](COP(=O)(N(C)C)N9C[C@@H](COP(=O)(N(C)C)N%10C[C@@H](COP(=O)(N(C)C)N%11C[C@@H](COP(=O)(N(C)C)N%12C[C@@H](COP(=O)(N(C)C)N%13C[C@@H](COP(=O)(N(C)C)N%14C[C@@H](COP(=O)(N(C)C)N%15C[C@@H](COP(=O)(N(C)C)N%16C[C@@H](COP(=O)(N(C)C)N%17C[C@@H](COP(=O)(N(C)C)N%18C[C@@H](COP(=O)(N(C)C)N%19C[C@@H](COP(=O)(N(C)C)N%20C[C@@H](COP(=O)(N(C)C)N%21C[C@@H](COP(=O)(N(C)C)N%22C[C@@H](COP(=O)(N(C)C)N%23CCN(C(=O)CCNC(=O)CCCCCNC(=O)[C@H](CCCNC(=N)N)NC(=O)CCCCCNC(=O)[C@H](CCCNC(=N)N)NC(=O)[C@H](CCCNC(=N)N)NC(=O)CCCCCNC(=O)[C@H](CCCNC(=N)N)NC(=O)[C@H](CCCNC(=N)N)NC(=O)CCCCCNC(=O)[C@H](CCCNC(=N)N)NC(=O)[C@H](CCCNC(=N)N)NC(=O)CCCCCNC(=O)[C@@H](N)CCCNC(=N)N)CC%23)O[C@@H](n%23cc(C)c(=O)[nH]c%23=O)C%22)O[C@@H](n%22cnc%23c(N)ncnc%23%22)C%21)O[C@@H](n%21ccc(N)nc%21=O)C%20)O[C@@H](n%20cnc%21c(=O)[nH]c(N)nc%21%20)C%19)O[C@@H](n%19cnc%20c(=O)[nH]c(N)nc%20%19)C%18)O[C@@H](n%18cc(C)c(=O)[nH]c%18=O)C%17)O[C@@H](n%17cnc%18c(=O)[nH]c(N)nc%18%17)C%16)O[C@@H](n%16cc(C)c(=O)[nH]c%16=O)C%15)O[C@@H](n%15cc(C)c(=O)[nH]c%15=O)C%14)O[C@@H](n%14cc(C)c(=O)[nH]c%14=O)C%13)O[C@@H](n%13cnc%14c(=O)[nH]c(N)nc%14%13)C%12)O[C@@H](n%12ccc(N)nc%12=O)C%11)O[C@@H](n%11cc(C)c(=O)[nH]c%11=O)C%10)O[C@@H](n%10ccc(N)nc%10=O)C9)O[C@@H](n9cc(C)c(=O)[nH]c9=O)C8)O[C@@H](n8cc(C)c(=O)[nH]c8=O)C7)O[C@@H](n7cnc8c(=O)[nH]c(N)nc87)C6)O[C@@H](n6cnc7c(N)ncnc76)C5)O[C@@H](n5cnc6c(N)ncnc65)C4)O[C@@H](n4ccc(N)nc4=O)C3)O2)c(=O)[nH]c1=O (stereo not given in full)	Non-toxic	Non-toxic	Non-toxic	inactive	Toxic
